Experimental data published in ChEMBL document CHEMBL1926642, “Relevance of the C-5 position to schweinfurthin induced cytotoxicity” (2011).

Legend:
Format in all cases: functional
HL-60(TB) = experiment: Growth inhibition of human HL-60(TB) cells after 48 hrs by sulforhodamine B assay; details: HL-60, 48 h
Procedure, shortened: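 Run in the NCI 60 cell-line screen as the full 5-dose assay that follows initial single-dose testing; GI50 is read from the dose series.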

K562 = experiment: Growth inhibition of human K562 cells after 48 hrs by sulforhodamine B assay; details: K562, 48 h
MOLT-4 = experiment: Growth inhibition of human MOLT4 cells after 48 hrs by sulforhodamine B assay; details: MOLT-4, 48 h
RPMI-8226 = experiment: Growth inhibition of human RPMI8226 cells after 48 hrs by sulforhodamine B assay; details: RPMI-8226, 48 h
EKVX = experiment: Growth inhibition of human EKVX cells after 48 hrs by sulforhodamine B assay
NCI-H226 = experiment: Growth inhibition of human NCI-H226 cells after 48 hrs by sulforhodamine B assay; details: NCI-H226, 48 h
NCI-H522 = experiment: Growth inhibition of human NCI-H522 cells after 48 hrs by sulforhodamine B assay; details: NCI-H522, 48 h
COLO 205 = experiment: Growth inhibition of human COLO205 cells after 48 hrs by sulforhodamine B assay; details: COLO 205, 48 h
HCC 2998 = experiment: Growth inhibition of human HCC2998 cells after 48 hrs by sulforhodamine B assay; details: HCC 2998, 48 h
HCT-116 = experiment: Growth inhibition of human HCT116 cells after 48 hrs by sulforhodamine B assay; details: HCT-116, 48 h
HT-29 = experiment: Growth inhibition of human HT-29 cells after 48 hrs by sulforhodamine B assay; details: HT-29, 48 h
SW-620 = experiment: Growth inhibition of human SW620 cells after 48 hrs by sulforhodamine B assay; details: SW-620, 48 h
SF-268 = experiment: Growth inhibition of human SF268 cells after 48 hrs by sulforhodamine B assay; details: SF-268, 48 h
SF-539 = experiment: Growth inhibition of human SF539 cells after 48 hrs by sulforhodamine B assay; details: SF-539, 48 h
U-251 = experiment: Growth inhibition of human U251 cells after 48 hrs by sulforhodamine B assay; details: U-251, 48 h
LOX IMVI = experiment: Growth inhibition of human LOXIMVI cells after 48 hrs by sulforhodamine B assay
M14 = experiment: Growth inhibition of human M14 cells after 48 hrs by sulforhodamine B assay; details: M14, 48 h
MDA-MB-435 = experiment: Growth inhibition of human MDA-MB-435 cells after 48 hrs by sulforhodamine B assay; details: MDA-MB-435, 48 h
SK-MEL-2 = experiment: Growth inhibition of human SK-MEL-2 cells after 48 hrs by sulforhodamine B assay; details: SK-MEL-2, 48 h
SK-MEL-28 = experiment: Growth inhibition of human SK-MEL-28 cells after 48 hrs by sulforhodamine B assay; details: SK-MEL-28, 48 h
UACC-257 = experiment: Growth inhibition of human UACC257 cells after 48 hrs by sulforhodamine B assay; details: UACC-257, 48 h
OVCAR-3 = experiment: Growth inhibition of human OVCAR3 cells after 48 hrs by sulforhodamine B assay; details: OVCAR-3, 48 h
OVCAR-4 = experiment: Growth inhibition of human OVCAR4 cells after 48 hrs by sulforhodamine B assay; details: OVCAR-4, 48 h
NCI/ADR-RES = experiment: Growth inhibition of human NCI/ADR-RES cells after 48 hrs by sulforhodamine B assay
A498 = experiment: Growth inhibition of human A498 cells after 48 hrs by sulforhodamine B assay; details: A498, 48 h
ACHN = experiment: Growth inhibition of human ACHN cells after 48 hrs by sulforhodamine B assay
CAKI-1 = experiment: Growth inhibition of human Caki1 cells after 48 hrs by sulforhodamine B assay; details: CAKI-1, 48 h
TK-10 = experiment: Growth inhibition of human TK10 cells after 48 hrs by sulforhodamine B assay; details: TK-10, 48 h
UO-31 = experiment: Growth inhibition of human UO31 cells after 48 hrs by sulforhodamine B assay; details: UO-31, 48 h
[1] = Growth inhibition of human Hs 578T cells after 48 hrs by sulforhodamine B assay
BT-549 = experiment: Growth inhibition of human BT549 cells after 48 hrs by sulforhodamine B assay; details: BT-549, 48 h
MDA-MB-468 = experiment: Growth inhibition of human MDA-MB-468 cells after 48 hrs by sulforhodamine B assay; details: MDA-MB-468, 48 h
[2] = read-out: pLC50 (the source's name) (converted)

## COCOc1cc(/C=C/c2cc(C=O)c3c(c2)C[C@@H]2C(C)(C)[C@H](O)CC[C@@]2(C)O3)cc(OC)c1C/C=C(\C)CCC=C(C)C
HL-60(TB)
  GI50: 3.55 µM
HL-60(TB); [2]
  CC50: > 100 µM
HL-60(TB); read-out: pTGI (converted)
  TGI: 60.3 µM
K562
  GI50: 4.37 µM
  LC50: > 100 µM
K562; read-out: pTGI (converted)
  TGI: 47.9 µM
MOLT-4
  GI50: 2.82 µM
  LC50: > 100 µM
MOLT-4; read-out: pTGI (converted)
  TGI: 13.2 µM
RPMI-8226
  GI50: 1.17 µM
  LC50: > 100 µM
RPMI-8226; read-out: pTGI (converted)
  TGI: > 100 µM
EKVX
  GI50: 5.5 µM
  LC50 (50% lethal concentration): > 100 µM
EKVX; read-out: pTGI (converted)
  TGI: > 100 µM
NCI-H226
  GI50: 28.2 µM
  LC50: > 100 µM
NCI-H226; read-out: pTGI (converted)
  TGI: > 100 µM
NCI-H522
  GI50: 18.2 µM
  LC50: > 100 µM
NCI-H522; read-out: pTGI (converted)
  TGI: > 100 µM
COLO 205
  GI50: 3.47 µM
  LC50: 51.3 µM
COLO 205; read-out: pTGI (converted)
  TGI: 9.33 µM
HCC 2998
  GI50: 12.3 µM
  LC50: > 100 µM
HCC 2998; read-out: pTGI (converted)
  TGI: > 100 µM
HCT-116
  GI50: 6.61 µM
  LC50: > 100 µM
HCT-116; read-out: pTGI (converted)
  TGI: 35.5 µM
HT-29
  GI50: 4.37 µM
  LC50 (concentration killing 50% of cells): > 100 µM
HT-29; read-out: pTGI (converted)
  TGI: > 100 µM
SW-620
  GI50: 10.2 µM
  LC50: > 100 µM
SW-620; read-out: pTGI (converted)
  TGI: 44.7 µM
SF-268
  GI50: 11 µM
  LC50: > 100 µM
SF-268; read-out: pTGI (converted)
  TGI: 85.1 µM
SF-539
  GI50: 0.891 µM
  LC50: > 100 µM
SF-539; read-out: pTGI (converted)
  TGI: 12.9 µM
U-251
  GI50: 1.74 µM
  LC50: > 100 µM
U-251; read-out: pTGI (converted)
  TGI: 60.3 µM
LOX IMVI
  GI50: 3.98 µM
  LC50: 44.7 µM
LOX IMVI; read-out: pTGI (converted)
  TGI: 15.8 µM
M14
  GI50: 11.2 µM
  LC50: > 100 µM
M14; read-out: pTGI (converted)
  TGI: 64.6 µM
MDA-MB-435
  GI50: 6.76 µM
  LC50: > 100 µM
MDA-MB-435; read-out: pTGI (converted)
  TGI: 69.2 µM
SK-MEL-2
  GI50: 12.9 µM
  LC50: > 100 µM
SK-MEL-2; read-out: pTGI (converted)
  TGI: > 100 µM
SK-MEL-28
  GI50: 2.95 µM
SK-MEL-28; [2]
  CC50: > 100 µM
SK-MEL-28; read-out: pTGI (converted)
  TGI: > 100 µM
UACC-257
  GI50: 3.98 µM
  LC50: > 100 µM
UACC-257; read-out: pTGI (converted)
  TGI: 49 µM
OVCAR-3
  GI50: 27.5 µM
  LC50: > 100 µM
OVCAR-3; read-out: pTGI (converted)
  TGI: > 100 µM
OVCAR-4
  GI50: 6.92 µM
  LC50: > 100 µM
OVCAR-4; read-out: pTGI (converted)
  TGI: > 100 µM
NCI/ADR-RES
  GI50: 21.4 µM
  LC50: > 100 µM
NCI/ADR-RES; read-out: pTGI (converted)
  TGI: > 100 µM
A498
  GI50: 7.59 µM
  LC50: > 100 µM
A498; read-out: pTGI (converted)
  TGI: > 100 µM
ACHN
  GI50: 7.94 µM
  LC50: > 100 µM
ACHN; read-out: pTGI (converted)
  TGI: > 100 µM
CAKI-1
  GI50: 3.98 µM
  LC50: > 100 µM
CAKI-1; read-out: pTGI (converted)
  TGI: > 100 µM
TK-10
  GI50: 25.1 µM
  LC50: > 100 µM
TK-10; read-out: pTGI (converted)
  TGI: > 100 µM
UO-31
  GI50: 4.07 µM
  LC50: > 100 µM
UO-31; read-out: pTGI (converted)
  TGI: > 100 µM
[1]
  GI50: 1.74 µM
[1]; [2]
  CC50: > 100 µM
[1]; read-out: pTGI (converted)
  TGI: > 100 µM
BT-549
  GI50: 3.89 µM
  LC50: > 100 µM
BT-549; read-out: pTGI (converted)
  TGI: 63.1 µM
MDA-MB-468
  GI50: 4.9 µM
  LC50: > 100 µM
MDA-MB-468; read-out: pTGI (converted)
  TGI: 46.8 µM
